The results in this text go back to ChEMBL document CHEMBL1121663, “(Acylaryloxy)acetic acid diuretics. 3. 2,3-Dihydro-5-acyl-2-benzofurancarboxylic acids, a new class of uricosuric diuretics” (1981).

The test system of assay [1] is Canis familiaris. Description: Compound was tested for diuretic activity in dogs at 5 mg/kg dose after oral administration measured as microequivalent of Cl-/minute. It counts as functional, Canis lupus familiaris, Urine. The method in brief: (§1)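 Oral dog test: water loading (250 mL po, then 500 mL 1 h later). One hour later bladders were emptied by catheter and compound or placebo given in gelatin capsules. Dogs were kept in metabolism cages. Voided urine plus catheterized bladder urine was pooled at 5 h, and Na+, K+ and Cl- were measured by standard methods. Geometric means are reported.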

Assay [2] deals with Canis familiaris. Description: Compound was tested for diuretic activity in dogs at 5 mg/kg dose after oral administration measured as microequivalent of K+/minute. Format: functional, Canis lupus familiaris, Urine. The method in brief:
as §1

Assay [3] deals with Canis familiaris. Description: Compound was tested for diuretic activity in dogs at 5 mg/kg dose after oral administration measured as microequivalent of Na+/minute. It counts as functional, Canis lupus familiaris, Urine. The method in brief:
as §1

The subject of assay [4] is Canis familiaris. Put plainly: Compound was tested for diuretic activity in dogs at 5 mg/kg dose after intravenous administration measured as microequivalent of Cl-/minute (Control/Drug treated). Format: functional, Canis lupus familiaris, Urine. To be noted: in the assay text read “oral” for “intravenous”.
Assay [5] concerns Canis familiaris. Description: Compound was tested for diuretic activity in dogs at 5 mg/kg dose after intravenous administration measured as microequivalent of K+/minute (Control/Drug treated). The conditions noted are these: in the assay text read “oral” for “intravenous”. Format: functional, Canis lupus familiaris, Urine.
Assay [6] concerns Rattus norvegicus. Put plainly: Natriuretic activity in rats at 27 mg/kg of dosage; mequiv of Na. Format: functional. The method in brief:
(§2)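 Rats housed three per metabolism cage received placebo vehicle or compound as a suspension in a final volume of 5.0 mL orally, with placebo groups run concurrently. Urine was collected over 0–5 h and analysed for Na+, K+ and Cl− by standard methods. Values are mequiv per cage, given as geometric means of three cages per dose level.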

Assay [7] concerns Rattus norvegicus. Description: Natriuretic activity in rats at 3 mg/kg of dosage; mequiv of Na. It counts as functional. The method in brief:
as §2

For assay [8], the system named is Rattus norvegicus. Put plainly: Natriuretic activity in rats at 81 mg/kg of dosage; mequiv of Na. It counts as functional. The method in brief: as §2
The subject of assay [9] is Rattus norvegicus. Description: Natriuretic activity in rats at 9 mg/kg of dosage; mequiv of Na. Format: functional. The method in brief: as §2
Assay [10] deals with Canis familiaris. Put plainly: Diuretic activity in dogs following 5 mg/kg oral administration.
Assay [11] concerns Canis familiaris. Put plainly: Compound was tested for diuretic activity in dogs at 5 mg/kg dose after oral administration measured as microequivalent of Na+/minute.
Assay [12] in a line: Activity is measured as ratio of clearance of urate / […] at […]; Curate/Cinulin. Format: functional. The method in brief: (§3)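 Inulin iv gave GFR, and urate clearance was measured by AutoAnalyzer. Controls came from three 20-min periods. Aqueous compound was given orally by nasal catheter, and the response was averaged over eight 15-20 min periods. Values are treatment minus control from single experiments.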

The subject of assay [13] is Pan troglodytes. Put plainly: Compound was tested for natriuretic activity in chimpanzee at 5 mg/kg dose activity is measured as microequivalent of Na+/minute; muequiv of Na+/min. It counts as functional. The method in brief: (§4)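 Inulin iv gave GFR; urate and inulin clearances and Na+, K+, Cl- excretion were measured by AutoAnalyzer. Controls were three 20-min periods; compound was given orally in aqueous solution via nasal catheter. Response was the mean of eight 15-20 min periods, reported as treatment minus control from single experiments.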

For assay [14], the system named is Canis familiaris. Put plainly: Compound was tested for diuretic activity in dogs at 5 mg/kg dose after intravenous administration measured as microequivalent of Cl-/minute; 9/510 (Control/Drug treated). It counts as functional, Canis lupus familiaris, Urine. The method in brief:
(§5)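 Intravenous dog clearance study. A priming iv injection of 1.5 mL/kg isoosmotic pH 7.4 phosphate buffer (20 mg PO4/kg) was given first. This was followed by infusion of 3 mL/min pH 7.4 buffer containing 4% mannitol (6.9 mg PO4/min) throughout the experiment. Urinary Na+, K+ and Cl- were measured by standard methods. Each value is the mean of the two highest consecutive 15-min collections.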

Assay [15] relates to Canis familiaris. Put plainly: Compound was tested for diuretic activity in dogs at 5 mg/kg dose after intravenous administration measured as microequivalent of K+/minute; 5/19 (Control/Drug treated). It counts as functional, Canis lupus familiaris, Urine. The method in brief: as §5
Assay [16] is described as follows: Compound was tested for natriuretic activity in chimpanzee at 5 mg/kg dose activity is measured as ratio of clearance of urate / […]; Curate/Cinulin. It counts as functional. The method in brief:
as §4

Assay [17] has as its system Canis familiaris. Put plainly: Compound was tested for diuretic activity in dogs at 5 mg/kg dose after intravenous administration measured as microequivalent of Cl-/minute; 7/1385 (Control/Drug treated). Format: functional, Canis lupus familiaris, Urine. The method in brief:
as §5

Assay [18] deals with Pan troglodytes. Put plainly: Compound was tested for natriuretic activity in chimpanzee measured as microequivalent of Na+/minute at 1 mg/kg; mequiv of Na. Format: functional. The method in brief: as §4
For assay [19], the system named is Pan troglodytes. Put plainly: Compound was tested for natriuretic activity in chimpanzee measured as microequivalent of Na+/minute at 1.0 mg/kg dose; mequiv of Na. It counts as functional. The method in brief:
as §4

For assay [20], the system named is Pan troglodytes. Description: Compound was tested for natriuretic activity in chimpanzee measured as microequivalent of Na+/minute at 0 mg/kg; mequiv of Na. Format: functional. The method in brief:
as §4

Assay [21] relates to Pan troglodytes. Description: Compound was tested for natriuretic activity in chimpanzee measured as microequivalent of Na+/minute at 0.0312 mg/kg; mequiv of Na. Format: functional. The method in brief: as §4
In assay [22] the test system is Pan troglodytes. Put plainly: Compound was tested for natriuretic activity in chimpanzee measured as microequivalent of Na+/minute at 10 mg/kg; mequiv of Na. Format: functional. The method in brief: as §4
Assay [23] in a line: Activity is measured as ratio of clearance of urate / […] at 0 mg/kg; Curate/Cinulin. It counts as functional. The method in brief:
as §3

The nature of assay [24]: Activity is measured as ratio of clearance of urate / […] at 0.0312 mg/kg; Curate/Cinulin. Format: functional. The method in brief:
as §3

Assay [25] can be described thus: Activity is measured as ratio of clearance of urate / […] at 1.0 mg/kg dose; Curate/Cinulin. It counts as functional. The method in brief:
as §3

A short description of assay [26]: Activity is measured as ratio of clearance of urate / […] at 10 mg/kg; Curate/Cinulin. It counts as functional. The method in brief:
as §3

The species named for assay [27] is Pan troglodytes. Put plainly: Compound was tested for natriuretic activity in chimpanzee measured as microequivalent of Na+/minute at […]; mequiv of Na. It counts as functional. The method in brief:
as §4

“And” between values parts separate entries of the source, which are not always exact repeats. Equal entries are not always repeated.

Turning to `NC(=O)C1Cc2cc(C(=O)c3cccs3)c(Cl)c(Cl)c2O1` (centres undefined), the Oral activity in [1] amounted to 3; in [2], 1.7; in [3], 2.1; in assay [4], 3; in assay [5], 1.7; in assay [6] it was 11. In addition, the Oral activity worked out at 7 in assay [7], 25 in assay [8], 9 in [9] and 2.1 in assay [11]. Besides, in assay [10], the Urine volume was determined as 229 mL.

On to `NNC(=O)C1Cc2cc(C(=O)c3cccs3)c(Cl)c(Cl)c2O1` (centres undefined), for which the Oral activity in assay [6] is recorded as 89; in assay [7], 34; in assay [8] it was 140; in [9], 81.

For the molecule `O=C(c1cccs1)c1cc2c(c(Cl)c1Cl)O[C@@H](C(=O)O)C2` [listing 1 of 2 here], the Ratio in [12] came out at 0.157.

Take `N#CC1Cc2cc(C(=O)c3cccs3)c(Cl)c(Cl)c2O1` (centres undefined): the Oral activity came to 2.2 in assay [4]; 1.1 in assay [5]; 10 in assay [6]; 6 in [7]; 8 in [8]; 9 in assay [9]. Also, the Oral activity in assay [11] is reported as 1. In assay [10], the Urine volume was found to be 190 mL.

Consider `O=C(c1cccs1)c1cc2c(c(Cl)c1Cl)OC(CO)C2` (centres undefined), for which the Oral activity in assay [6] stood at 68; in [7], 16; in assay [8] it was 72; in assay [9] it was 45.

For `O=C(O)c1cc2cc(C(=O)c3cccs3)c(Cl)c(Cl)c2o1`, the Oral activity in assay [13] turned out to be 396; in assay [1], 9.8; in [2] it was 1.6; in [3] it was 6.9; in assay [6], 88; in assay [7] it was 32. The figures for the Oral activity in assay [8] and in assay [9] were 131 and 62, respectively. The Cl- excretion in assay [14] came out at 510 µequiv/min. Besides, the K+ excretion in assay [15] was 19 µequiv/min. For the same molecule, in assay [16], the Ratio turned out to be 0.061. In assay [10], this molecule showed a Urine volume of 270 mL.

`O=C(c1cccs1)c1cc2c(c(Cl)c1Cl)O[C@H](C(=O)O)C2`: the Oral activity in [13] was 1451; in assay [1], 53.7; in assay [2], 8.3; in assay [3], 46; in assay [6], 283; in assay [7], 177. The Oral activity in [8] is on record as 339; in assay [9], 251. The Cl- excretion in assay [17] came out at 1380 µequiv/min. The Ratio in assay [16] stood at 0.132. In assay [10], this molecule came in with a Urine volume of 501 mL.

In the case of `O=C(c1ccco1)c1cc2c(c(Cl)c1Cl)OC(C(=O)O)C2` (centres undefined), the Oral activity in [6] turned out to be 218; in [7], 69; in [8], 322; in assay [9] it was 150.

Take `O=C(c1cccs1)c1cc2c(c(Cl)c1Cl)OC(c1nnn[nH]1)C2` (centres undefined): the Oral activity in [6] is on record as 16; in assay [7] it was 13; in assay [8], 29; in [9], 16.

Regarding `O=C(c1cccs1)c1cc2c(c(Cl)c1Cl)O[C@@H](C(=O)O)C2` [listing 2 of 2 here], the Oral activity in [18] is 711 and 637; in assay [19], 540; in [20], 26; in assay [21], 256; in [22] it was 622 and 482; in assay [27], 492. The Ratio in assay [23] is 0.013; in [24], 0.01; in assay [25], -0.019; in assay [26], 0.376 and 0.358.
